# Test results as given in ChEMBL document CHEMBL1949593, “Stilbene-chalcone hybrids: design, synthesis, and evaluation as a new class of antimalarial scaffolds that trigger cell death through stage specific apoptosis” (J Med Chem, 2012).
# The source made the active and inactive calls. The calls are words filed in the database; no cut-off is given here.
# How the values were obtained:
# [1] = test system: Plasmodium falciparum; experiment: Antimalarial activity against ring stage chloroquine-sensitive Plasmodium falciparum 3D7 infected in human O positive erythrocytes after 48 hrs by SYBR green 1 fluorescence assay; assay type: functional, organism-based; conditions: 3D7, 48 h
# Outline: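 P. falciparum 3D7 in O+ human erythrocytes in complete RPMI with Albumax at 37 °C under 5% O2/5% CO2. Culture was sorbitol-synchronized to rings and plated at 2% hematocrit, 1% parasitemia. Drug range was 0–100 μM with 0.4% final DMSO, in triplicate. After 48 h, SYBR Green I fluorescence was read (ex 497/em 520 nm). IC50 was taken by visual matching of 50% growth inhibition.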
# [2] = test system: Plasmodium falciparum; experiment: Induction of apoptosis in ring stage chloroquine-sensitive Plasmodium falciparum 3D7 assessed as nuclear condensation at 6 uM at 24 hrs by Giemsa staining; assay type: functional, organism-based
# [3] = test system: Plasmodium falciparum; experiment: Growth inhibition of chloroquine-sensitive Plasmodium falciparum 3D7 trophozoites at 6 uM treated for 18 hrs followed by washout measured after 54 hrs by Giemsa staining; assay type: functional, organism-based
# [4] = test system: Plasmodium falciparum; experiment: Antimalarial activity against chloroquine-sensitive Plasmodium falciparum 3D7 assessed as merozoites egress at 6 uM treated for 8 hrs followed by washout measured after 48 hrs by Giemsa staining; assay type: functional, organism-based
# Outline: (§1)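 Highly synchronized 3D7 schizonts were exposed to drug for 8 h under normal culture conditions, alongside untreated controls. After a media wash, cultures were incubated for 48 h with or without drug. Giemsa-stained thin smears were examined microscopically for parasitemia and stage, and compared with control.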
# [5] = test system: Plasmodium falciparum; experiment: Growth inhibition of chloroquine-sensitive Plasmodium falciparum 3D7 schizonts at 6 uM treated for 8 hrs following washout incubated for 48 hrs in drug free medium by Giemsa staining; assay type: functional, organism-based
# Outline: (§2)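 Highly synchronized 3D7 cultures were exposed by stage: rings 48 h, trophozoites 24 h, schizonts 8 h. After a media wash, cultures grew 48 h in drug-free complete RPMI, in triplicate. Giemsa smears were read by counting 3000 cells per stage; pycnotic parasites were scored nonviable. Inhibition is percent of drug-free control.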
# [6] = test system: Plasmodium falciparum; experiment: Antimalarial activity against ring stage chloroquine-resistant Plasmodium falciparum INDO infected in human O positive erythrocytes after 48 hrs by SYBR green 1 fluorescence assay; assay type: functional, organism-based
# Outline: (§3)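 Ring-stage cultures were sorbitol-synchronized in O+ human erythrocytes in RPMI 1640 with 0.5% Albumax, hypoxanthine and gentamicin, then plated at 2% hematocrit and 1% parasitemia. Drugs were tested at 0–100 μM (final DMSO 0.4%) in triplicate for 48 h at 37 °C under 5% O2/5% CO2/90% N2. Read-out was SYBR Green I (ex 497/em 520 nm). IC50 was read visually as 50% growth inhibition, with chloroquine as control.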
# [7] = test system: Plasmodium falciparum; experiment: Induction of apoptosis in ring stage chloroquine-sensitive Plasmodium falciparum 3D7 assessed as chromatin condensation at 6 uM at 18 hrs by Hoechst 33342 staining; assay type: functional, organism-based
# [8] = test system: Plasmodium falciparum; experiment: Growth inhibition of ring stage chloroquine-sensitive Plasmodium falciparum 3D7 at 6 uM treated for 48 hrs followed by washout measured after 48 hrs by Giemsa staining; assay type: functional, organism-based; outline: as §2
# [9] = test system: Plasmodium falciparum; experiment: Growth inhibition of ring stage chloroquine-sensitive Plasmodium falciparum 3D7 at 6 uM treated for 48 hrs following washout incubated for 48 hrs in drug free medium by SYBR green 1-based fluorescence assay; assay type: functional, organism-based
# Outline: (§4)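 Stage-specific exposure of synchronized 3D7: rings 48 h, trophozoites 24 h, schizonts 8 h. Drug was removed by media wash and cultures grew 48 h drug-free, in a separate triplicate set. Growth was read by SYBR Green I fluorescence and expressed as percent inhibition relative to drug-free control.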
# [10] = test system: Plasmodium falciparum; experiment: Growth inhibition of chloroquine-sensitive Plasmodium falciparum 3D7 trophozoites at 6 uM treated for 24 hrs following washout incubated for 48 hrs in drug free medium by SYBR green 1-based fluorescence assay; assay type: functional, organism-based; outline: as §4
# [11] = test system: Plasmodium falciparum; experiment: Induction of apoptosis in chloroquine-sensitive Plasmodium falciparum 3D7 trophozoites assessed as chromatin fragmentation at 6 uM at 18 hrs by Hoechst 33342 staining; assay type: functional, organism-based
# Outline: (§5)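 3D7 trophozoite cultures were treated 18 or 24 h, and ring cultures 24, 42 or 48 h. Parasites were stained with Hoechst 33342 for 10 min at room temperature, washed with PBS, and smeared. Condensed or fragmented chromatin (blue, 460 nm) was viewed by fluorescence microscopy.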
# [12] = test system: Plasmodium falciparum; experiment: Induction of apoptosis in ring stage chloroquine-sensitive Plasmodium falciparum 3D7 assessed as chromatin fragmentation at 6 uM at 18 hrs by Hoechst 33342 staining; assay type: functional, organism-based
# [13] = test system: Plasmodium falciparum; experiment: Growth inhibition of chloroquine-sensitive Plasmodium falciparum 3D7 schizonts at 6 uM treated for 8 hrs following washout incubated for 48 hrs in drug free medium by SYBR green 1-based fluorescence assay; assay type: functional, organism-based; outline: as §4
# [14] = test system: Plasmodium falciparum; experiment: Reduction in parasitemia of ring stage chloroquine-sensitive Plasmodium falciparum 3D7 at 6 uM after 48 hrs by Giemsa staining; assay type: functional, organism-based
# [15] = Therapeutic index, ratio of IC50 for […] cells to IC50 for ring stage chloroquine-sensitive Plasmodium falciparum 3D7; assay type: cell-based; conditions: mouse, read-out: Ratio IC50
# Outline: (§6)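 HeLa or L929 fibroblasts were seeded at 10^4 cells per well in RPMI with 10% FBS, left overnight, then exposed 24 h at 37 °C, 5% CO2. MTT was added for 3 h; formazan was dissolved in DMSO and read at 570 nm. IC50 came from dose–response curves. Index = IC50(mammalian)/IC50(Pf 3D7, SYBR Green assay).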
# [16] = Inhibition of Plasmodium falciparum falcipain-2 using benzyloxycarbonyl-Phe-Arg-7-amino-4-methyl coumarin hydrochloride as substrate preincubated for 10 mins prior substrate addition by fluorimetric assay
# Outline: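 Recombinant falcipain-2 (2 μg) was preincubated 10 min at room temperature with or without compound, in triplicate. Buffer was 100 mM sodium acetate pH 5.5 with 10 mM DTT and 1% final DMSO. Z-Phe-Arg-AMC was then added at 10 μM final. AMC release was read at ex 355/em 460 nm. IC50 was taken by visual matching of 50% inhibition.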
# [17] = test system: Plasmodium falciparum; experiment: Antimalarial activity against ring stage chloroquine-resistant Plasmodium falciparum Dd2 infected in human O positive erythrocytes after 48 hrs by SYBR green 1 fluorescence assay; assay type: functional, organism-based; conditions: Dd2, 48 h; outline: as §3
# [18] = Resistance index, ratio of IC50 for ring stage chloroquine-resistant Plasmodium falciparum Dd2 to IC50 for ring stage chloroquine-sensitive Plasmodium falciparum 3D7; assay type: functional
# [19] = test system: Plasmodium falciparum; experiment: Reduction in parasitemia of chloroquine-sensitive Plasmodium falciparum 3D7 trophozoites at 6 uM after 48 hrs by Giemsa staining; assay type: functional, organism-based
# [20] = test system: Plasmodium falciparum; experiment: Induction of apoptosis in chloroquine-sensitive Plasmodium falciparum 3D7 trophozoites assessed as chromatin condensation at 6 uM at 18 hrs by Hoechst 33342 staining; assay type: functional, organism-based; outline: as §5
# [21] = test system: Plasmodium falciparum; experiment: Induction of internucleosomal fragmentation in chloroquine-sensitive Plasmodium falciparum 3D7 trophozoites at 6 uM at 24 hrs by Hoechst 33342 staining; assay type: functional, organism-based; outline: as §5
# [22] = test system: Plasmodium falciparum; experiment: Growth inhibition of chloroquine-sensitive Plasmodium falciparum 3D7 trophozoites at 6 uM treated for 24 hrs following washout incubated for 48 hrs in drug free medium by Giemsa staining; assay type: functional, organism-based; outline: as §2
# [23] = test system: Plasmodium falciparum; experiment: Antimalarial activity against chloroquine-sensitive Plasmodium falciparum 3D7 assessed as inhibition of schizonts growth at 6 uM treated for 8 hrs followed by washout measured after 48 hrs by Giemsa staining; assay type: functional, organism-based; outline: as §1
# [24] = test system: Plasmodium falciparum; experiment: Induction of internucleosomal fragmentation in ring stage chloroquine-sensitive Plasmodium falciparum 3D7 at 6 uM at 24 hrs by Hoechst 33342 staining; assay type: functional, organism-based; outline: as §5
# [25] = test system: Plasmodium falciparum; experiment: Induction of apoptosis in chloroquine-sensitive Plasmodium falciparum 3D7 trophozoites assessed as disruption of mitochondrial membrane potential at 6 uM by JC-1 staining; assay type: functional, organism-based
# Outline: (§7)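 3D7 ring cultures were treated 24, 42 or 48 h, and trophozoite cultures 18 or 24 h. Parasites were stained with JC-1 for 20 min at 37 °C and viewed as wet mounts by fluorescence microscopy. Red-orange aggregate signal (590 nm) indicates intact ΔΨm; green monomer signal (525 nm) indicates dissipation.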
# [26] = Resistance index, ratio of IC50 for ring stage chloroquine-resistant Plasmodium falciparum INDO to IC50 for ring stage chloroquine-sensitive Plasmodium falciparum 3D7; assay type: functional
# [27] = Therapeutic index, ratio of IC50 for human HeLa cells to IC50 for ring stage chloroquine-sensitive Plasmodium falciparum 3D7; assay type: cell-based; conditions: read-out: Ratio IC50; outline: as §6
# [28] = test system: Plasmodium falciparum; experiment: Inhibition of RBC invasion of chloroquine-sensitive Plasmodium falciparum 3D7 schizonts at 6 uM treated for 8 hrs followed by washout measured after 48 hrs by Giemsa staining; assay type: functional, organism-based; outline: as §1
# [29] = test system: Plasmodium falciparum; experiment: Induction of apoptosis in chloroquine-sensitive Plasmodium falciparum 3D7 trophozoites assessed as nuclear condensation at 6 uM at 24 hrs by Giemsa staining; assay type: functional, organism-based
# [30] = test system: Plasmodium falciparum; experiment: Induction of apoptosis in ring stage chloroquine-sensitive Plasmodium falciparum 3D7 assessed as disruption of mitochondrial membrane potential at 6 uM by JC-1 staining; assay type: functional, organism-based; outline: as §7
structure (smiles),measurement,setting,value
O=C(/C=C/c1ccco1)c1ccc(/C=C/c2ccccc2)cc1,IC50,[1],> 100 µM
COc1cc(OC)c(OC)cc1/C=C/C(=O)c1ccc(O)cc1,IC50,[1],61 µM
COc1cc(OC)c(OC)cc1/C=C/C(=O)c1ccc(/C=C/c2cc(OC)c(OS(=O)(=O)c3ccc(C)cc3)c(OC)c2)cc1,IC50,[1],> 100 µM
COc1ccc(/C=C/C(=O)c2ccc(/C=C/c3ccccc3)cc2)cc1OC,IC50,[1],29.5 µM
COc1cc(OC)c(OC)cc1/C=C/C(=O)c1ccc(/C=C/c2ccccc2)cc1,IC50,[1],18 µM
COc1cc(OC)c(OC)cc1/C=C/C(=O)c1ccc(/C=C/c2cc(OC)c(O)c(OC)c2)cc1,Activity,[2],Active
same,growth inhibition (GI),[3],Active
same,inhibition,[4],inactive
same,growth inhibition (GI),[5],inactive
same,IC50,[6],1.4 µM
same,Activity,[7],Active
same,growth inhibition (GI),[8],Active
same,growth inhibition (GI),[9],Active
same,growth inhibition (GI),[10],Active
same,Activity,[11],Active
same,Activity,[12],Active
same,growth inhibition (GI),[13],inactive
same,Activity,[14],Active
same,selectivity ratio,[15],45.5
same,IC50,[16],37.5 µM
same,IC50,[17],6.4 µM
same,Ratio IC50,[18],2.9
same,Activity,[19],Active
same,Activity,[20],Active
same,Activity,[21],Active
same,growth inhibition (GI),[22],Active
same,growth inhibition (GI),[23],inactive
same,Activity,[24],inactive
same,Activity,[25],Active
same,Ratio IC50,[26],0.64
same,IC50,[1],2.2 µM
same,selectivity ratio,[27],42.3
same,inhibition,[28],inactive
same,Activity,[29],Active
same,Activity,[30],Active
COc1cc(OC)c(OC)cc1/C=C/C(=O)c1ccc(/C=C/c2ccc(O)c(O)c2)cc1,IC50,[6],4.6 µM
same,selectivity ratio,[15],7.6
same,IC50,[16],19 µM
same,IC50,[17],7.1 µM
same,Ratio IC50,[18],1.7
same,Ratio IC50,[26],1.1
same,IC50,[1],4.2 µM
same,selectivity ratio,[27],> 23.8
COc1ccc(/C=C/C(=O)c2ccc(/C=C/c3cc(OC)c(O)c(OC)c3)cc2)cc1,IC50,[1],15 µM
COc1ccc(/C=C/c2cc(OC)c(O)c(OC)c2)cc1,IC50,[1],> 100 µM
COc1cc(/C=C/c2ccc(C(=O)/C=C/c3ccc(OC)c(OC)c3OC)cc2)cc(OC)c1O,IC50,[6],5.88 µM
same,selectivity ratio,[15],> 43
same,IC50,[16],70 µM
same,IC50,[17],5.39 µM
same,Ratio IC50,[18],1.1
same,Ratio IC50,[26],1.2
same,IC50,[1],4.9 µM
same,selectivity ratio,[27],> 43
COc1cc(OC)c(/C=C/C(=O)c2ccc(/C=C/c3cc(OC)c(O)c(OC)c3)cc2)c(OC)c1,IC50,[1],16 µM
COc1cc(/C=C/c2ccc(C(=O)/C=C/c3cc(OC)c(OC)cc3OC)cc2)ccc1O,IC50,[6],2.65 µM
same,selectivity ratio,[15],4.7
same,IC50,[16],23 µM
same,IC50,[17],3.71 µM
same,Ratio IC50,[18],0.7
same,Ratio IC50,[26],0.5
same,IC50,[1],5.3 µM
same,selectivity ratio,[27],> 37.7
